Efflux pump mplx: inhibitors of Candida efflux pumps in yeast, primary screen, S. cerevisiae, Nile Red, multiplex; inhibition, % at 10 µM; AID 485275, 2010; S. cerevisiae Candida pump triplex; 330,000 compounds, 0.44% hits;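 active = plate passing quality check with inhibition over a set limit, or well fluorescence over plate mean plus 4 SD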;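 also: Nile Red retained in pooled yeast measured as flow cytometry median fluorescence; 0% = buffer negative control and 100% = Enniatin B positive control; higher means more Nile Red kept so more efflux inhibition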
T cruzi inh: inhibitors of intracellular T. cruzi growth, primary screen, luminescence, NIH3T3 host cells. T. cruzi beta-gal in NIH3T3, 90 h. inhibition, % (no concentration beside the values). 300,000 compounds, 1.4% hits. AID 1885, 2009;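 active = mean inhibition across valid replicates above about 55%, limit read from the data; inconclusive = mean below that limit but half or more replicates reach it; inactive = mean below it, under half of replicates reach it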;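 also: signal also drops with host cell toxicity which is not excluded here; 0% = plate median of DMSO wells and 100% = zero luminescence signal; higher percent means less beta-gal luminescence so fewer parasites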
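System – NIH/3T3 host cells with β-galactosidase reporter T. cruzi · Doses – single 50 nL compound addition per well in DMSO · Reagent – 5000 T. cruzi trypomastigotes/well · Medium – Low-serum DMEM with 2% FBS · Timing – ≥90 h infection period, 3 h prior cell attachment · Evaluation – parasite load inhibition, % · Technique – GalScreen luminescence, 60 min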
HDAC3 inh: HDAC3 deacetylase inhibitors, primary screen, biochemical, fluorescence, cell-free homogeneous; recombinant HDAC3, fluorogenic peptide/trypsin coupled; 320,000 compounds, 0.15% hits; inhibition, % at 8.3 µM; Histone deacetylase 3 (Homo sapiens), O15379; in the data active = inhibition above about 26%, passing the limit was not always enough; inconclusive = no clear call, values can overlap the other calls
Target sequence (O15379 whole entry, looked up): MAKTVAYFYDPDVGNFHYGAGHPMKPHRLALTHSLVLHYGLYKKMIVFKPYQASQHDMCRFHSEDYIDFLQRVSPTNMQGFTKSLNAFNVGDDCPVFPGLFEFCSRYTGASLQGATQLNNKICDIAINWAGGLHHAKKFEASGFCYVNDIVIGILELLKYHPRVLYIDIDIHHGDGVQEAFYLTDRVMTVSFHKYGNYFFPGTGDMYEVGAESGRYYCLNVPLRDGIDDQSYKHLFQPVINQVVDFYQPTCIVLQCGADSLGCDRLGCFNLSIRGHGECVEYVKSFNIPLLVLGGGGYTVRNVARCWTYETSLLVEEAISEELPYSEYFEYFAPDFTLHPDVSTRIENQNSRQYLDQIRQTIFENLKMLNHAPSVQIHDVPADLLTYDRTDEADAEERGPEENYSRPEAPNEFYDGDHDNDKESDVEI
PolyA inh: polyadenylation inhibitors in yeast reporter cells, primary screen, luminescence, S. cerevisiae; 300,000 compounds, 0.02% hits; AID 1875, 2009; activity score, % at 12 µM; S. cerevisiae SKY197-pL101 polyadenylation reporter, beta-gal luminescence; efflux-impaired pdr1/pdr3 knockout yeast; score 100 = 6 SD above DMSO;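 active = lowest replicate activity score at least 50, where 100 means six control SD above control mean; inconclusive = lowest score under 50 but half or more replicates reach 50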;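 also: yeast exposed to compound for 9 h at 30 °C; higher score means more reporter readthrough which indicates perturbed polyadenylation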
AI-2 QS modul: Vibrio harveyi AI-2 quorum sensing modulators, primary screen, JMH597 strain, luminescence/OD600 ratio; Vibrio harveyi JMH597 AI-2 luminescence/OD600 ratio, 9 h; stronger effect = lower value; strain lacks LuxN and CqsS sensors; 0 = neutral-control median; 300,000 compounds, 0.4% hits; activity change, % at 7.5 µM; in the data active = activity change below about -75%, passing the limit was not always enough; inconclusive = no clear call, values can overlap the other calls;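 also: luminescence divided by OD600 gain over 9 h not by final OD600 alone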
Yeast cmpd fluor: flagged as fluorescent in efflux inhibitor counter-screen. shares compounds with Efflux pump mplx. 1,700 compounds, 4% hits. S. cerevisiae AD/pABC3, compound fluorescence, flow cytometry. fluorescence ratio to DMSO, % at 10 µM. AID 588517;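 active = fluorescence ratio to DMSO above its plate's cutoff, the plate mean ratio plus 5 SD, cut at about 210% in these data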;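 also: unstained yeast with no Nile Red so the signal is compound autofluorescence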
Mdr1 pump inh: inhibitors of Candida albicans Mdr1 efflux, confirmation, flow cytometry, singleplex, Cherry Pick1 set; shares compounds with Efflux pump mplx; 1,700 compounds, 1% hits; inhibition, % at 10 µM; S. cerevisiae AD/CaMDR1, Nile Red efflux; in the data active = inhibition above about 26%;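 also: 0% = DMSO vehicle and 100% = reference inhibitor; higher means more Nile Red retained so more efflux inhibition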
Cdr2 pump inh: inhibitors of Candida albicans Cdr2 efflux pump, confirmation, S. cerevisiae AD/CaCDR2, flow cytometry, cherry pick 1, singleplex; shares compounds with Efflux pump mplx; Nile Red retention; Nile Red retention ratio vs DMSO, % at 10 µM; 1,700 compounds, 4% hits; AID 588520, 2011; in the data active = Nile Red retention ratio vs DMSO above about 190%;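 also: higher ratio means more blocking of Cdr2 efflux of the dye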
CaCdr1 efflux inh: inhibitors of Candida albicans Cdr1 efflux pump, confirmation, S. cerevisiae AD/CaCDR1, flow cytometry, cherry pick 1, singleplex | 1,700 compounds, 1% hits | inhibition, % at 10 µM | shares compounds with Efflux pump mplx | AID 588522, 2011 | Nile Red efflux;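 active = inhibition above the screen-wide mean plus twice its standard deviation, cut at about 32% in these data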
Active calls of the source: *; u = inconclusive; x = no result given. Rows were chosen to be rich in hits. Some 2.2% of all compounds tested hit in one or more screens of this group.

SMILES	Efflux pump mplx	T cruzi inh	HDAC3 inh	PolyA inh	AI-2 QS modul	Yeast cmpd fluor	Mdr1 pump inh	Cdr2 pump inh	CaCdr1 efflux inh
COc1ccc(/C=C(\C#N)C(=O)Nc2cccc3ncccc23)cc1OC	0	-1	3	7	28	97	0	97	0
CN(CC(=O)Nc1ccc(Cl)c(Cl)c1)Cc1nnc(-c2ccc(F)cc2)o1	0	-9	8	1	6	x	x	x	x
O=[N+]([O-])c1cccc(-c2ccc(CN3CCCCC3)o2)c1	0	10	7	3	44	x	x	x	x
Cc1ccc(OCc2cc(C(=O)NCC(C)(C)N3CCOCC3)no2)cc1C	2	9	-2	-15	-1	98	0	98	1
COc1ccc(CCN(Cc2ccccn2)C(=S)Nc2cccc(SC)c2)cc1OC	0	8	-5	-8	-8	x	x	x	x
Cn1cc(Br)c(C(=O)Nc2sc3c(c2C(N)=O)CCC3)n1	0	13	7	15	2	100	0	93	0
COc1cccc(NC(=O)C/C(C)=N/NC(=O)c2ccccc2Cl)c1	0.8*	-3	-3	-1	20	100	0	94	0
Cc1ccc(C(C)C)cc1OCC(=O)Nc1nnc(C2CC2)s1	0	x	4	x	x	101	0	106	0
CCC(NC(=O)c1cc(COc2ccc(OC)cc2Cl)on1)c1ccncc1 (configuration not stated)	0	8	5	-13	0	82	0	93	0
CC(C)(C)N1C(=O)c2ccc(C(=O)Nc3cc(C(=O)O)cc(C(=O)O)c3)cc2C1=O	0	-6	5	-4	11	x	x	x	x
CCOC(=O)N1CCC(NC(=O)CN2C(=O)CCSc3ccccc32)CC1	0	-1	-2	11	20	100	0	90	0
COc1ccc(S(=O)(=O)N2CCOC2CNC(=O)C(=O)NCc2ccc3c(c2)OCO3)cc1 (configuration not stated)	0	19	2	0	9	98	0	102	0
COc1ccc(S(=O)(=O)Nc2cc(Sc3ncn[nH]3)c(O)cc2C)cc1	0	x	-6	x	x	105	0	96	0
Cc1sc2ncn(CC(=O)Nc3cccc(S(N)(=O)=O)c3)c(=O)c2c1-c1ccccc1	0	-12	4	-21	3	x	x	x	x
Cc1cccc(C2NC(c3cccc(C)c3)C(C)C(=O)C2C)c1 (configuration not stated)	0	7	-1	13	-2	x	x	x	x
CCOC(=O)c1nc(-c2ccccc2)oc1N1CCOCC1	0	15	-56	-11	-4	x	x	x	x
Cc1ccc(S(=O)(=O)Nc2cc(C)c(O)c(Sc3n[nH]c(C)n3)c2)cc1	0	-2	-1	4	14	99	-1	109	0
COc1cc(/C=N/NC(=O)COc2ccc(C)cc2)ccc1OC(=O)c1cccs1	2.1*	-2	9	6	-2	87	0	98	0
Cc1nc2ccc3nc(NC(=O)c4ccc5c(c4)OCCO5)sc3c2s1	0	-10	-1	10	39	x	x	x	x

From PubChem
